Bioassay records (PubChem BioAssay)
PLCg1 inh: PLC-gamma1 enzyme inhibitors, primary screen, biochemical, fluorescence, purified enzyme. 1-phosphatidylinositol 4,5-bisphosphate phosphodiesterase gamma-1 (Homo sapiens), P19174. fluorogenic substrate. inhibition, % at 12.2 µM. 370,000 tested, 0.84% active. AID 720700, 2013; in the data active means inhibition above about 9.5%
PLC-beta3 inh: human PLC-beta3 inhibitors, primary screen, biochemical, fluorescence; 370,000 tested, 0.18% active; inhibition, % at 12.2 µM; 1-phosphatidylinositol 4,5-bisphosphate phosphodiesterase beta-3 (Homo sapiens), Q01970; AID 720704, 2013; Purified PLC-beta3, fluorogenic substrate;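 further: 0% = median of compound wells on plate and 100% = full blocker control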
Target sequence (Q01970 whole entry, looked up): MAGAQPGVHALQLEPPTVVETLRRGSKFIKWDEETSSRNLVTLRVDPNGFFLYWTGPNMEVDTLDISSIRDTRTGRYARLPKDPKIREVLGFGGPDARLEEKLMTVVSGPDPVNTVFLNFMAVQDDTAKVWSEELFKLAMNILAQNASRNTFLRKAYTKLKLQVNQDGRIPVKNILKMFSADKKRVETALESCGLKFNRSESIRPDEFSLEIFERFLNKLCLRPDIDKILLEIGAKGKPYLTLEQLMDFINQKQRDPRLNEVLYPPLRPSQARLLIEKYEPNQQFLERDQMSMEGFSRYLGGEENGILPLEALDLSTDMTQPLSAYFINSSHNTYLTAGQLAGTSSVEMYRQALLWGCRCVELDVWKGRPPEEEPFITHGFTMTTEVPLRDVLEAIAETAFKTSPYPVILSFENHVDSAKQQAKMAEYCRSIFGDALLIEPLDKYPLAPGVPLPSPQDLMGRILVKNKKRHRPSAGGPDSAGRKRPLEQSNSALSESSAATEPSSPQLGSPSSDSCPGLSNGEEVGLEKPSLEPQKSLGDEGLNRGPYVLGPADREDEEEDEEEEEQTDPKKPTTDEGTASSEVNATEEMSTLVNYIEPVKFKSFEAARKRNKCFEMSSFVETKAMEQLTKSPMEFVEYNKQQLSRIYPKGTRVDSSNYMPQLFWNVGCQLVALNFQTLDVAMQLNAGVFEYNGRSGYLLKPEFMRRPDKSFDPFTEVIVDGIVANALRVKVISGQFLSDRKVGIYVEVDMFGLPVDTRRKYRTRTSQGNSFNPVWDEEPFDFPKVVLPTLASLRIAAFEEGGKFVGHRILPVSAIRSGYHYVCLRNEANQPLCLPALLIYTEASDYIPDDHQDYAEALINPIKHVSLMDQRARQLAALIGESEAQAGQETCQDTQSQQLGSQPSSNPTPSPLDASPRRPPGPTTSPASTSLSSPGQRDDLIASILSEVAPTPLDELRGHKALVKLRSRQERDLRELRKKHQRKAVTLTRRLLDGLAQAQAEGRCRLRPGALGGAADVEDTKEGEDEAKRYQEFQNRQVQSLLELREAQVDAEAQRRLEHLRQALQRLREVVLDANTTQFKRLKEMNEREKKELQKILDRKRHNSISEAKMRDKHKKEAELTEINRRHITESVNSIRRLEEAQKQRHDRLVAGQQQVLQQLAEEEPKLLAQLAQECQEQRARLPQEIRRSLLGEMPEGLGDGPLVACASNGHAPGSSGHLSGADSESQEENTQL
DDE Tn6 FP inh: inhibitors of Tn6 peptide binding to fibrin DD(E), primary screen, biochemical, fluorescence polarization, human fibrin, Tn6 probe. Fibrinogen beta chain (Homo sapiens), P02675. Fibrin DD(E) TRITC-Tn6 fluorescence polarization displacement. inhibition, % at 8.3 µM. 370,000 tested, 0.21% active;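 active means inhibition above a per-campaign cutoff: mean of compounds within control limits plus 3 SD, cut at about 15% in these data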;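 further: 0% = median of all compound wells on the plate and 100% = blocking peptide control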
FID counter: compounds displacing fluorescent DNA intercalator, primary screen, artefact control for HCV NS3 helicase inhibitor project, biochemical, FID fluorescence; DNA fluorescent intercalator displacement; inhibition, % at 7.9 µM; 290,000 tested, 0.17% active; AID 1845, 2009; in the data active means inhibition above about 37%;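 further: 0% = vehicle and 100% = reference compound; higher means more ethidium bromide displaced from hairpin DNA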
DDE Tn7 FP inh: inhibitors of Tn7 peptide binding to fibrin DD(E), primary screen, biochemical, fluorescence polarization, human fibrin, Tn7 probe; Fibrinogen beta chain (Homo sapiens), P02675; FP displacement of FITC-Tn7 peptide from fibrin DD(E); 0% = median of compound wells per plate; inhibition, % at 8.3 µM; 370,000 tested, 0.13% active; AID 720508, 2013;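 active means inhibition above the mean of compounds falling within the control limits plus 3 SD of them, cut at about 14% in these data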;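 further: 0% = plate median of compound wells and 100% = 10 µM Aha-Tn7 peptide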
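Test system – human fibrin DD(E) · Times – 10 min preincubation, 3 h with tracer, room temperature · Detection – fluorescence polarization of the labelled Tn7 tracer · Measure – percent inhibition normalized to high-control wells · Benchmarks – high control wells with 10 µM unlabelled Aha-Tn7 peptide (full inhibition) · Repeats – singlicate testing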
PLCg1 ctr: PLC-gamma1 enzyme inhibitors, counter-screen for PLC-beta3 inhibitor project, biochemical, fluorescence; shares compounds with PLCg1 inh; purified PLC-gamma1, fluorogenic substrate; inhibition, % at 12.3 µM; 3,300 tested, 3.1% active; in the data active means inhibition above about 9.5%
PLCbeta3 conf: PLC-beta3 inhibitor confirmation, biochemical, fluorescence, purified enzyme. fluorogenic substrate fluorescence. shares compounds with PLCg1 inh. inhibition, % at 12.3 µM. 3,300 tested, 1% active
* marks the source's active call; other numbers are inactive results; x = no result given. Sampled rows, rich in hits. Any-hit rate of the full collection: about 1.4%. Unless noted, no stated cut-off is given here; in the data, active means inhibition above about 11%; inactive means the rest.

SMILES	PLCg1 inh	PLC-beta3 inh	DDE Tn6 FP inh	FID counter	DDE Tn7 FP inh	PLCg1 ctr	PLCbeta3 conf
COc1ccccc1CN1CCC(n2nccc2NC(=O)c2ccccc2Cl)CC1	11.3*	0.6	-3.6	3.0	-6.9	-1.9	0.1
Cc1cnc(NC(=O)CCN2C(=O)C3CCCCC3C2=O)s1 (configuration not stated)	0.9	-3.1	-8.6	2.2	2.9	x	x
O=C(Cc1ccc(F)cc1)Nc1ccc(F)c([N+](=O)[O-])c1	9.8*	3.6	8.8	8.4	0.9	-1.6	2.2
CCCCC(=O)Nc1ccc(NC(=S)NC(=O)CC)cc1OC	-1.2	0.8	-3.0	-9.4	-3.7	x	x
Cc1cc(CNC(=O)c2ccc3oc(C(C)C)nc3c2)nn1C	-1.0	-6.5	1.6	-17.1	6.1	x	x
O=C(CN1CCOCC1)Nc1c(C(=O)C2CC2)oc2ccccc12	0.0	1.1	5.2	-18.9	6.5	x	x
CC(C)Cc1ccc(-c2cc3nc(NCC4CC4)ccn3n2)cc1	-87.4	-112.7	-5.3	x	-2.0	x	x
CC1CCCN(c2nc3c(c(=O)n(C)c(=O)n3C)n2CCSc2nc3ccccc3o2)C1 (configuration not stated)	10.5*	-0.2	1.9	-4.8	-3.8	-3.8	-1.4
CCCCOC(=O)c1ccc(NC(=O)C(=O)NCC2CCCO2)cc1 (configuration not stated)	3.9	0.1	0.9	-2.5	-0.5	x	x
COc1ccc(NC(=O)N(C)C[C@H]2Oc3c(NC(=O)NC(C)C)cccc3C(=O)N([C@H](C)CO)C[C@@H]2C)cc1	3.3	11.2*	0.9	x	-3.8	-7.8	-1.8
O=C(N=C1SC2CS(=O)(=O)CC2N1c1ccc(F)cc1)C1CCCCC1 (configuration not stated)	1.0	-0.9	-4.0	-19.7	-4.9	x	x
CCCNC(=O)C(Cc1cccc(Cl)c1)NC(=O)c1ccccc1 (configuration not stated)	5.1	13.9*	4.5	x	-5.0	-1.5	2.2
CC/C(Cc1ccccc1)=N/NC(=O)CNC(=O)c1ccc(Cl)cc1Cl	10.8*	-1.3	0.8	-10.5	-2.1	-5.0	-1.5
C#CCOCCOCCOCCNc1nc(N2CCN(C(=O)[C@H](CCC(=O)O)n3cc(C(N)CC(C)C)nn3)CC2)nc(N2CCN(C(=O)[C@H](Cc3ccc(O)cc3)n3cc(C(N)CC(C)C)nn3)CC2)n1 (some centres not stated)	x	x	x	12.4	x	x	x
CS(=O)(=O)N(CCc1ccccc1)CC(=O)N1CCCC1	-0.7	-6.8	-7.8	-5.2	-2.2	x	x
CC(C1CC1)N(Cc1ccccc1)C(=O)NC(=O)c1cccc(F)c1 (configuration not stated)	-0.6	-0.8	-0.3	4.4	-0.8	x	x
COCCCNC(=O)CCc1nc(-c2ccccc2Cl)no1	10.8*	8.2	-2.1	-2.7	1.9	-4.4	-0.2
CCC(=O)NC(Nc1nc(C)cs1)(C(=O)OC)C(F)(F)F (configuration not stated)	7.8	10.7*	1.5	-0.3	-2.9	-2.8	1.0
CN(Cc1ccccc1)C(=O)Cn1nnc(-c2ccccc2)c1COc1ccc2ccccc2c1	11.2*	2.1	-0.7	x	-7.0	-1.7	-4.0
COc1ccccc1/C=N/NC(=O)C(C)Cn1cnc2ccccc21 (configuration not stated)	6.9	-0.6	-3.1	-7.4	-5.5	x	x
O=C(O)C1Nc2c(O)cccc2C2C=CCC12 (configuration not stated)	18.5*	6.8	7.9	0.3	3.9	-3.1	-6.7
COc1ccc(OCC(=O)N/N=C2\CCCc3ccccc32)cc1	1.2	-0.2	1.3	-1.5	0.5	x	x
CC(=NN1CCN(Cc2ccccc2Cl)CC1)c1ccc(O)cc1	15.8*	10.1	-7.0	x	2.9	-3.3	-3.7
Cn1c(=O)c2c(nc(N3CCCCC3)n2CCSc2nc3ccccc3o2)n(C)c1=O	x	x	x	2.4	x	x	x
N#Cc1c(NC(=O)CSc2nnnn2C2CCCC2)sc2c1CCCC2	10.0*	-0.2	5.5	-3.0	-3.8	1.9	-6.4
SMILES	PLCg1 inh	PLC-beta3 inh	DDE Tn6 FP inh	FID counter	DDE Tn7 FP inh	PLCg1 ctr	PLCbeta3 conf
COc1ccc(C(=O)NC(=S)NNC(=O)[C@H]2C[C@@H]2c2ccccc2)cc1OC	-0.3	-0.9	5.7	-6.8	0.1	x	x
O=C(Cc1ccc(NC(=O)C2CCCN(C(=O)C3CCCCC3)C2)cc1)Nc1ccc(C(=O)N2CCOCC2)cc1 (configuration not stated)	10.3*	9.2	2.6	x	-2.0	-4.8	-0.4
COc1cc2[nH]c(=O)n(C3CCCCC3)c(=O)c2cc1OC	12.7*	14.0*	2.1	-6.1	1.3	-6.9	-3.1
CCC(C)NC(=O)C1(O)c2ccccc2NC(=O)N1c1ccc(C)c(C)c1 (configuration not stated)	11.4*	6.8	-5.2	-5.7	5.0	-7.2	-19.5
c1ccc(CNc2nc3ccccc3n3cnnc23)cc1	-1.3	-3.8	-3.9	-1.0	-3.5	x	x
Cc1ccc(C(=O)NC(C(=O)Nc2ccccc2)c2ccccc2)cc1 (configuration not stated)	-0.5	-4.2	-2.8	-23.9	4.3	x	x
CSCCC(NC(=O)OCc1ccccc1)C(=O)NCc1cccnc1 (configuration not stated)	9.8*	-5.3	-9.5	-10.9	-3.3	-1.9	-3.0
Cc1ccc(C(=O)N/C(=C\c2sccc2C)C(=O)NCc2ccncc2)cc1	0.9	5.6	-1.0	-3.7	0.7	x	x
COc1ccc(CC(NC(C)=O)C(=O)NC2CCN(C(=O)Nc3ccccc3C)CC2)cc1OC (configuration not stated)	10.5*	-5.2	-6.6	-12.2	6.0	-4.7	-1.5
O=C1c2cccc3cccc(c23)C(=O)C1(O)O	2.2	-13.7	1.9	x	-4.9	x	x
COc1ccc(CS(=O)(=O)c2ncn[nH]2)cc1	36.8*	5.7	-0.2	-2.8	-3.2	20.3*	-3.2
COc1ccc(CC(=O)NCc2ccc3c(c2)cc(C)n3C)cc1	-1.1	-0.6	-3.4	-27.9	3.6	x	x
Cc1cc(Cl)ccc1OCC(=O)N1CC(C)CC(C)C1 (configuration not stated)	0.5	2.6	-5.7	-23.0	-3.8	x	x
CCOc1nc(-c2ccc(Cl)cc2Cl)ccc1C#N	1.9	-3.2	-3.9	-7.5	7.0	x	x
Cc1c(C(=O)CN2CCSCC2)c2ccccc2n1C	4.0	1.5	2.3	2.5	-0.6	x	x
Cc1c(C(=O)NCc2ccccc2)oc2ccc(S(=O)(=O)N3CCC4(CC3)OCCO4)cc12	10.3*	0.7	-1.1	-37.9	2.0	-6.5	-1.7
CCCCNc1ncnc2c1cnn2-c1ccc(C)cc1C	10.9*	9.7	2.0	-20.4	3.5	-4.6	-0.1
CCCS(=O)(=O)N1CCC(C(=O)NCCN2CCC(Cc3ccccc3)CC2)CC1	15.4*	13.1*	-5.2	18.0	3.6	-4.9	-5.1
